# Key:
# Cathepsin B = Cathepsin B (Bos taurus, UniProt P07688); assay: Inhibition of alpha-keto esters towards cathepsin B at pH 5.2
# Outline: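 Bovine cathepsin B in 20 mM sodium acetate pH 5.2, 0.5 mM dithiothreitol, 2% DMSO. Substrate Bz-Phe-Val-Arg-p-nitroanilide; p-nitroaniline release followed at 405 nm. Ki reported.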
# Calpain 1 = Calpain 1 (Homo sapiens, UniProt P07384); assay: Inhibitory activity of alpha-keto esters towards calpain 1 at pH 8.0.; assay type: protein-complex assay
# Outline: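 Calpain I purified from human erythrocytes; calpain II from rabbit muscle. Buffer: 25 mM Tris pH 8.0, 1 mM β-mercaptoethanol, 10 mM CaCl2, up to 5% DMSO. Substrate: Suc-Leu-Tyr-AMC at 1–3 mM, 70 nM final enzyme, started with enzyme. AMC fluorescence read at ex 380 / em 460 nm. Initial rates taken at 30–60 s at room temperature, with five or more inhibitor levels and two substrate levels. Ki from Dixon plots, triplicates.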
# Papain = biological target: T1, Papain (Carica papaya, UniProt P00784); assay: Inhibitory activity of alpha-ketoesters towards papain at pH 6.0
# T1 sequence (P00784 whole entry): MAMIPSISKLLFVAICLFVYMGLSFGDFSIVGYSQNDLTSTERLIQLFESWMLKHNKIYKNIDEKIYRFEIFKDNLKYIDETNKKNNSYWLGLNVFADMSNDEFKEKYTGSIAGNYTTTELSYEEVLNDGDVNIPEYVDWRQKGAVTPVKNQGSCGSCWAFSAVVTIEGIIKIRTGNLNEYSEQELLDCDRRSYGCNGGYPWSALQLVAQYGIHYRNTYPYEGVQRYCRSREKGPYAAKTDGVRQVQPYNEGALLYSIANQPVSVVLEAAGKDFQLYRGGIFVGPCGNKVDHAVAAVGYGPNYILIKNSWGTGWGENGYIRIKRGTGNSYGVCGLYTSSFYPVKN
# Outline: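 Papain in 100 mM K3PO4, 1 mM EDTA, 2.5 mM cysteine, pH 6.0, 2% DMSO. Substrate Bz-Arg-p-nitroanilide; p-nitroaniline release read at 405 nm. Ki reported.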
# Rattus norvegicus = organism: Rattus norvegicus; assay: Inhibitory potency against rat platelet membrane permeability at pH 7.35; assay type: functional
# Outline: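 Rat platelets from cardiac-puncture blood (citrate-EDTA), gel-filtered in HEPES-Tyrode's pH 7.35, at 10^7/mL. Preincubated 5 min at room temperature with inhibitor from DMSO stocks (2% DMSO), then given 1 μM A23187 plus 2 mM Ca for 5 min. Pellets run on SDS-PAGE and western blotted for spectrin. Densitometry of the 150/155-kDa breakdown doublet gives IC50.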
# Chain of Calpain 1 (P04632 whole entry): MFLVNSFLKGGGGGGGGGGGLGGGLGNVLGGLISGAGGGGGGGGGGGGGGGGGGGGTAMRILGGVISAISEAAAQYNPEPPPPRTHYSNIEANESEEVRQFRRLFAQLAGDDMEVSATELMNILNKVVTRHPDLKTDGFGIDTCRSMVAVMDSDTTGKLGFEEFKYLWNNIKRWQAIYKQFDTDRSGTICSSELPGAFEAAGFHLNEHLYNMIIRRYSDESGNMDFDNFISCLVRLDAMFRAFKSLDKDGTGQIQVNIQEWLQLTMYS
# Chain of Calpain 1 (P07384 whole entry): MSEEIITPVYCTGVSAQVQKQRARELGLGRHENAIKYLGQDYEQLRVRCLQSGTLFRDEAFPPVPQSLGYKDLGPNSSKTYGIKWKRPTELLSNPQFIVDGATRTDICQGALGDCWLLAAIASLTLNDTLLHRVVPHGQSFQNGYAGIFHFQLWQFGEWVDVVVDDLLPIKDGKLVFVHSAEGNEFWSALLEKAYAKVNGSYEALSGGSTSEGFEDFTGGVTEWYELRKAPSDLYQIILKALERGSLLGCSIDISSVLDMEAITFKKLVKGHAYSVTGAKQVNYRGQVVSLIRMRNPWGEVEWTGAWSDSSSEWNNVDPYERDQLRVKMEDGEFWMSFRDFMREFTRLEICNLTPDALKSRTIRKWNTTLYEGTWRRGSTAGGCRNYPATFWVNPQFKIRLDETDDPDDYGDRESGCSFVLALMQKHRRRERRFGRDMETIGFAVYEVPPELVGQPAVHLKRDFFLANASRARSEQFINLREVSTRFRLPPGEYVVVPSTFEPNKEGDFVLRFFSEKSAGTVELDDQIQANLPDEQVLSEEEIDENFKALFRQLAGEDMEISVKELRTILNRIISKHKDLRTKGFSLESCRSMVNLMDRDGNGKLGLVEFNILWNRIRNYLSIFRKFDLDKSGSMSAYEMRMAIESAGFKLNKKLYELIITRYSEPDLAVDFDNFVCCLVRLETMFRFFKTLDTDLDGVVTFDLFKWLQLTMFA
SMILES,Ki (Cathepsin B) [µM],Ki (Calpain 1) [µM],Ki (Papain) [µM],IC50 (Rattus norvegicus) [µM]
CCOC(=O)C(=O)C(CC)NC(=O)C(CC(C)C)NC(=O)CCCCc1ccccc1 (configuration not stated),7.5,,,
CCC(NC(=O)C(CC(C)C)NC(=O)OCc1ccccc1)C(=O)C(=O)OCc1ccccc1 (configuration not stated),4,9.5,40,100
CCC(NC(=O)C(CC(C)C)NC(=O)OCc1ccccc1)C(=O)C(=O)NCCCCc1ccccc1 (configuration not stated),1.2,0.32,,
CCC(NC(=O)C(CC(C)C)NC(=O)OCc1ccccc1)C(=O)C(=O)NCC(C)C (configuration not stated),4,4,,28
CCOC(=O)C(=O)C(CC)NC(=O)C(CC(C)C)NS(=O)(=O)c1ccc2ccccc2c1 (configuration not stated),19,,,
CCCCCCCCCCNC(=O)C(=O)C(CC)NC(=O)C(CC(C)C)NC(=O)OCc1ccccc1 (configuration not stated),5,,,
CCC(NC(=O)C(CC(C)C)NC(=O)OCc1ccccc1)C(=O)C(=O)NCC(C)c1ccccc1 (configuration not stated),,0.32,,27
CCOC(=O)C(=O)C(CC)NC(=O)C(CC(C)C)NC(=O)OCC(C)C (configuration not stated),0.4,,,> 300
CCCCC(NC(=O)C(CC(C)C)NC(=O)OCc1ccccc1)C(=O)C(=O)OCC (configuration not stated),20,7,190,150
CCCCCCCNC(=O)C(=O)C(CC)NC(=O)C(CC(C)C)NC(=O)OCc1ccccc1 (configuration not stated),14,0.096,,
CCC(C)NC(=O)C(=O)C(CC)NC(=O)C(CC(C)C)NC(=O)OCc1ccccc1 (configuration not stated),0.5,2,,
CCCNC(=O)C(=O)C(Cc1ccccc1)NC(=O)C(CC(C)C)NC(=O)OCc1ccccc1 (configuration not stated),3,15,,31
COC(=O)C(=O)C(Cc1ccccc1)NC(=O)C(CC(C)C)NC(=O)OCc1ccccc1 (configuration not stated),> 100,,,
CC(C)CC(NC(=O)OCc1ccccc1)C(=O)NC(Cc1ccccc1)C(=O)C(N)=O (configuration not stated),32,1,,
CCCNC(=O)C(=O)C(CC)NC(=O)C(CC(C)C)NC(=O)OCc1ccccc1 (configuration not stated),8,,,70
CCCC(NC(=O)C(CC(C)C)NC(=O)OCc1ccccc1)C(=O)C(=O)NCC (configuration not stated),3.3,0.21,,40
CC(C)CC(NC(=O)OCc1ccccc1)C(=O)NC(Cc1ccccc1)C(=O)C(=O)O (configuration not stated),4.5,0.0085,7,100
CCN(CC)C(=O)C(=O)C(Cc1ccccc1)NC(=O)C(CC(C)C)NC(=O)OCc1ccccc1 (configuration not stated),,76,,
CCOC(=O)C(=O)C(Cc1ccc(Cl)cc1)NC(=O)C(CC(C)C)NC(=O)OCc1ccccc1 (configuration not stated),50,< 4,150,

SMILES,Ki (Cathepsin B) [µM],Ki (Calpain 1) [µM],Ki (Papain) [µM],IC50 (Rattus norvegicus) [µM]
CCOC(=O)C(=O)C(CCSC)NC(=O)C(CC(C)C)NC(=O)OCc1ccccc1 (configuration not stated),55,1,140,
CCC(NC(=O)C(CC(C)C)NC(=O)OCc1ccccc1)C(=O)C(=O)NCCc1ccccc1 (configuration not stated),1.3,0.2,38,50
CCCCOC(=O)C(=O)C(Cc1ccccc1)NC(=O)C(CC(C)C)NC(=O)OCc1ccccc1 (configuration not stated),15,5,15,
CCC(NC(=O)C(CC(C)C)NC(=O)OCc1ccccc1)C(=O)C(=O)OC (configuration not stated),17,,,280
CCOC(=O)C(=O)C(CC)NC(=O)C(CC(C)C)NC(=O)C(c1ccccc1)c1ccccc1 (configuration not stated),,0.1,,> 100
CCOC(=O)C(=O)C(CC)NC(=O)C(CC(C)C)NC(=O)CCc1ccccc1 (configuration not stated),23,40,,20
CCCC(NC(=O)C(CC(C)C)NC(=O)OCc1ccccc1)C(=O)C(N)=O (configuration not stated),,0.069,,
CCC(NC(=O)C(CC(C)C)NC(=O)OCc1ccccc1)C(=O)C(=O)NCC1CCCCC1 (configuration not stated),,0.68,,66
CCCC(NC(=O)C(CC(C)C)NC(=O)OCc1ccccc1)C(=O)C(=O)OCC (configuration not stated),25,1.4,150,100
CCOC(=O)C(=O)C(CC)NC(=O)C(CC(C)C)NC(=O)OCc1ccccc1 (configuration not stated),30,4.5,220,300
CCC(NC(=O)C(CC(C)C)NC(=O)OCc1ccccc1)C(=O)C(=O)NCc1ccccc1 (configuration not stated),1.3,0.2,38,50
CCOC(=O)C(=O)C(CC)NC(=O)C(CC(C)C)NC(=O)CCCc1ccccc1 (configuration not stated),23,,,20
CCC(NC(=O)C(CC(C)C)NC(=O)OCc1ccccc1)C(=O)C(=O)O (configuration not stated),1.5,0.075,13.5,100
CCC(NC(=O)C(CC(C)C)NC(=O)OCc1ccccc1)C(=O)C(=O)NCCCc1ccccc1 (configuration not stated),0.2,0.8,,100
CCC(=O)C(=O)[C@H](CC)NC(=O)[C@H](CC(C)C)NC(=O)[C@H](CC(C)C)NC(=O)OCc1ccccc1,22,1.8,,40
CCOC(=O)C(=O)[C@H](Cc1ccccc1)NC(=O)[C@H](CC(C)C)NC(=O)[C@H](CC(C)C)NC(=O)OCc1ccccc1,42,1.4,15,
CCOC(=O)C(=O)[C@H](CC)NC(=O)[C@H](CC(C)C)NC(=O)[C@H](CC(C)C)NS(=O)(=O)c1ccc(C)cc1,69,33,,30
CCOC(=O)C(=O)[C@H](CC)NC(=O)[C@H](CC(C)C)NC(=O)[C@H](CC(C)C)NS(=O)(=O)c1ccc2ccccc2c1,25,16,,100
CCOC(=O)C(=O)[C@H](CC)NC(=O)[C@H](CC(C)C)NC(=O)[C@H](CC(C)C)NC(=O)c1ccc2ccccc2c1,,1.3,,78

SMILES,Ki (Cathepsin B) [µM],Ki (Calpain 1) [µM],Ki (Papain) [µM],IC50 (Rattus norvegicus) [µM]
CC(C)CC(NC(=O)OCc1ccccc1)C(=O)NC(Cc1ccccc1)C(=O)C(=O)OCc1ccccc1 (configuration not stated),45,3.4,45,
CCNC(=O)C(=O)C(CC)NC(=O)C(CC(C)C)NC(=O)OCc1ccccc1 (configuration not stated),2.4,0.25,93,100
CCCCCCCCNC(=O)C(=O)C(CC)NC(=O)C(CC(C)C)NC(=O)OCc1ccccc1 (configuration not stated),2.6,0.32,,200
CCC(NC(=O)C(CC(C)C)NC(=O)OCc1ccccc1)C(=O)C(N)=O (configuration not stated),3.4,0.28,190,89
CCC(NC(=O)C(CC(C)C)NC(=O)OCc1ccccc1)C(=O)C(=O)NCC(c1ccccc1)c1ccccc1 (configuration not stated),3,0.16,,
CCC(NC(=O)C(CC(C)C)NC(=O)OCc1ccccc1)C(=O)C(=O)N(CC)CC (configuration not stated),270,,,
CCCCCCCCCNC(=O)C(=O)C(CC)NC(=O)C(CC(C)C)NC(=O)OCc1ccccc1 (configuration not stated),150,0.12,,
CCOC(=O)C(=O)C(CC)NC(=O)C(CC(C)C)NC(=O)C(CC)Oc1ccccc1 (configuration not stated),14,20,,22
CC(C)CC(NC(=O)OCc1ccccc1)C(=O)NC(Cc1ccccc1)C(=O)C(=O)NCCc1ccccc1 (configuration not stated),9.3,0.052,100,100
CCOC(=O)C(=O)C(CC)NC(=O)C(CC(C)C)NC(=O)CCC(C)Cc1ccccc1 (configuration not stated),24,,,
CCCCOC(=O)C(=O)C(CC)NC(=O)C(CC(C)C)NC(=O)OCc1ccccc1 (configuration not stated),4,1.8,10,28
CCC(NC(=O)C(CC(C)C)NC(=O)OCc1ccccc1)C(=O)C(=O)N(CC)Cc1ccccc1 (configuration not stated),> 400,,,
CCOC(=O)C(=O)C(Cc1ccccc1)NC(=O)C(CC(C)C)NC(=O)OCc1ccccc1 (configuration not stated),340,1.8,75,200
CC(C)CC(NC(=O)OCc1ccccc1)C(=O)NC(Cc1ccccc1)C(=O)C(=O)NCc1ccccc1 (configuration not stated),4.6,,,> 300
CCNC(=O)C(=O)C(Cc1ccccc1)NC(=O)C(CC(C)C)NC(=O)OCc1ccccc1 (configuration not stated),6,0.2,45,22
CCC(NC(=O)C(CC(C)C)NC(=O)OCc1ccccc1)C(=O)C(=O)N(Cc1ccccc1)Cc1ccccc1 (configuration not stated),31,> 5,,
CCCCNC(=O)C(=O)C(Cc1ccccc1)NC(=O)C(CC(C)C)NC(=O)OCc1ccccc1 (configuration not stated),3,0.5,,38
CC(C)CNC(=O)C(=O)C(Cc1ccccc1)NC(=O)C(CC(C)C)NC(=O)OCc1ccccc1 (configuration not stated),4,0.08,,22
CCCCNC(=O)C(=O)C(CC)NC(=O)C(CC(C)C)NC(=O)OCc1ccccc1 (configuration not stated),13,0.2,93,35

# Source: ChEMBL document CHEMBL1126888, “Peptide alpha-keto ester, alpha-keto amide, and alpha-keto acid inhibitors of calpains and other cysteine proteases” (J Med Chem, 1993)
